The subject of one assay is SW-620. The assay can be described thus: Cytotoxicity against human SW620 cells after 72 hrs. In kind it is functional. A digest of the protocol:
(§1)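 Cells seeded at 2.5×10^4 cells/mL (150 μL per well) and preincubated ~24 h at 37 °C, 5% CO₂. Compounds dissolved at 1.0 mg/mL in MeOH (stock), 50 μL added, then serially diluted 4-fold for eight concentrations. After 72 h further incubation, cells fixed with HBSS–formaldehyde–water (1:1:8) for 10 min. Stained with 0.0075% crystal violet for 15 min. Concentration giving total cell kill (IC100) read.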

The next assay concerns HCT-116. Briefly: Cytotoxicity against human HCT116 cells after 72 hrs. The assay is classed as functional. A digest of the protocol:
as §1

Assay [1] in a line: Cytotoxicity against human A2780S cells after 72 hrs. The assay is classed as functional, A2780. In a few lines:
as §1

`CC1/C=C/C(=O)O[C@@]23C(=O)N[C@@H](Cc4ccccc4)[C@@H]2[C@H](C)[C@@]2(C)O[C@H]2[C@@H]3/C=C/CC(C)C1O` (stereo partly specified): the IC100 worked out at 15.6 µg/mL in the assay on SW-620, 3.91 µg/mL in the assay on HCT-116 and 3.91 µg/mL in assay [1].
With `CC1CCC(=O)O[C@@]23C(=O)N[C@@H](Cc4ccccc4)[C@@H]2[C@H](C)[C@@]2(C)O[C@H]2[C@@H]3/C=C/CC(C)(O)C1=O` (stereo partly specified), the IC100 with SW-620 is 62.5 µg/mL; in the assay on HCT-116, 15.6 µg/mL; in assay [1], 15.6 µg/mL.
Turning to `CC1CCC(=O)O[C@@]23C(=O)N[C@@H](Cc4ccccc4)[C@@H]2[C@H](C)[C@@]2(C)O[C@H]2[C@@H]3/C=C/CC(CO)C1=O` (stereo partly specified), the IC100 with HCT-116 worked out at 15.6 µg/mL; in assay [1], 3.91 µg/mL.
In the case of `C[C@H]1C/C=C/[C@H]2[C@@H]3O[C@]3(C)[C@@H](C)[C@H]3[C@H](Cc4ccccc4)NC(=O)[C@]32OC(=O)O/C=C/[C@@](C)(O)C1=O` [CYTOCHALASIN E], the IC100 in the assay on SW-620 is 0.977 µg/mL; in the assay with HCT-116, 0.244 µg/mL; in assay [1], less than 0.0153 µg/mL.

For the origin of these results see ChEMBL document CHEMBL1154990, “Three new cytochalasins produced by an endophytic fungus in the genus Rhinocladiella” (2000).
